# Assay outcomes (PubChem)
# Sampled rows, rich in hits. Any-hit rate of the full collection: about 1.9%.
# FAS TE block: FAS thioesterase domain inhibitors, primary screen, biochemical, fluorescence intensity, uHTS; inhibition, % at 15 µM; 360,000 tested, 0.67% active; recombinant FAS-TE, OMFH fluorogenic substrate, fluorescence endpoint;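 active = compounds whose normalised, plate-corrected inhibition of enzyme fluorescence in the single-dose primary screen is 50% or more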;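 note: 0% = DMSO with enzyme and 100% = substrate without enzyme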
# ADAM17 inh: ADAM17 inhibitors, primary screen, biochemical, QFRET; Disintegrin and metalloproteinase domain-containing protein 17 (Homo sapiens), P78536; recombinant ADAM17, EDANS/DABCYL FRET peptide cleavage; inhibition, % at 6.95 µM; 370,000 tested, 0.83% active; AID 720648, 2013;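 active = inhibition above the mean of compounds lying between control limits plus 3 SD, set per campaign, cut at about 8.5% in these data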;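 note: 0% = DMSO-only wells as the low control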
# ADAM10 inh: human ADAM10 inhibitors, primary screen, biochemical, QFRET, HTS; AID 720582, 2013; recombinant ADAM10, EDANS/DABCYL FRET peptide cleavage, 3 h; 370,000 tested, 0.62% active; inhibition, % at 7 µM; Disintegrin and metalloproteinase domain-containing protein 10 (Homo sapiens), O14672;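 active = inhibition above a per-campaign cutoff equal to the mean of compounds falling between control-based bounds plus 3 SD, cut at about 20% in these data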;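 note: 0% = DMSO wells while the 100% control is not disclosed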
# SENP1 FRET inh: human SENP1 catalytic domain inhibitors, primary screen, biochemical, FRET, uHTS. recombinant SENP1 catalytic domain, CyPet-SUMO1-YPet FRET cleavage. Sentrin-specific protease 1 (Homo sapiens), Q9P0U3. inhibition, % at 10 µM. 360,000 tested, 0.21% active;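 active = inhibition at least 30% at 10 µM, raw YFP signal under a set limit, fluorescence ratio 0.5 to 1.5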;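 note: 0% = enzyme with DMSO and 100% = no enzyme wells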
# Target sequence (Q9P0U3 419-644 limits assumed): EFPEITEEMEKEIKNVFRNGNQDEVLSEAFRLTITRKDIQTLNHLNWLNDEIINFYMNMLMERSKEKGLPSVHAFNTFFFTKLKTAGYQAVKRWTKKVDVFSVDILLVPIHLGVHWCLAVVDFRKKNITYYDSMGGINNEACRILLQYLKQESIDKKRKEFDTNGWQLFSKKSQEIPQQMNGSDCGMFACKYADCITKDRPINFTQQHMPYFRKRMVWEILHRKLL
#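 system = hSENP1 catalytic domain, recombinant | reagent = SFCypet-SUMO1-SFYpet substrate at 25 nM | doses = one dose per compound, 10 µM, 0.5% DMSO | incubation = enzyme reaction for 50 min at room temperature, dark | measured by = FRET, CFP and YFP emission | controls = no-enzyme low, enzyme-DMSO high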
# ADAM10 confirm: human ADAM10 inhibitors, confirmation, biochemical, QFRET, triplicate; shares compounds with ADAM10 inh; ADAM10 QFRET peptide cleavage, EDANS fluorescence; inhibition, % at 6.95 µM; 2,100 tested, 1% active; AID 743208, 2013;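 active = inhibition above about 20% chosen separately for each screening run, limit read from the data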;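 note: 0% = DMSO wells and 100% = marimastat wells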
# ADAM17 ctr: ADAM17 inhibitors, counter-screen for ADAM10 exosite inhibitor project, biochemical, QFRET, high throughput. shares compounds with ADAM10 inh. inhibition, % at 6.95 µM. 2,100 tested, 0.5% active. ADAM17 QFRET peptide cleavage, EDANS fluorescence;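 active = mean triplicate inhibition above the solvent-only control wells' mean plus 3 SD, cut at about 12% in these data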;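 note: 0% = DMSO wells and 100% = marimastat wells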
# The depositor's hits bear a star; . = no result shown; ! = not active in a repeat.
SMILES,FAS TE block,ADAM17 inh,ADAM10 inh,SENP1 FRET inh,ADAM10 confirm,ADAM17 ctr
Cc1ccc(C(=O)C[n+]2ccccc2)cc1,-7,-2,-2,-2,.,.
C[C@@H](CO)N(Cc1cn(Cc2ccccc2)nn1)S(=O)(=O)c1ccc(F)cc1Br,.,-1,-7,.,.,.
CC(C)N1C(=O)C(Cc2nc3ccccc3c(=O)n2-c2ccccc2)c2ccccc21 (configuration not stated),13,2,86*,-1,3,1
Cc1ccc(NC(=O)N(Cc2cccs2)Cc2cc3cc4c(cc3[nH]c2=O)OCO4)cc1,.,-8,-40,.,.,.
Cc1ccc(C2(c3ccc(C)cc3)CC2C(=O)Nc2ccc([N+](=O)[O-])cc2O)cc1 (configuration not stated),-15,19*,42*,6,11,4
COc1ccc(-c2nc(CN3CCN(Cc4ccccc4)CC3)c(C)o2)cc1,-2,-2,79*,-6,2,1
CCOC(=O)C1=C(C)N(CCC(=O)O)C(=O)NC1c1ccccc1Cl (configuration not stated),-2,-4,5,0,.,.
COC(=O)C1CN(Cc2ccc(C)cc2)CCS(=O)(=O)N1Cc1cn(Cc2ccc(F)cc2)nn1 (configuration not stated),.,-2,0,.,.,.
O=C(NC1CCCN(Cc2ccc(Cl)cc2)C1)c1cccc(F)c1 (configuration not stated),9,-2,82*,-1,1,0
COC(=O)[C@]12C[C@H](CC(=O)NCCC(C)C)C(=O)N(CCC3=CCCCC3)C1=C[C@H](C(C)C)O[C@@H]2C1CC1,.,-1,-4,.,.,.
Cc1ccc(C)c(NS(=O)(=O)c2cc(C(=O)NCC3CCCO3)ccc2C)c1 (configuration not stated),-1,4,-4,4,.,.
CC[C@]12c3[nH]c4ccc(Cl)cc4c3CCN1C(=O)[C@@H](CC(=O)NCc1cccc(C(F)(F)F)c1)C[C@@H]2C(=O)N1CCN(C(=O)c2ccco2)CC1,31,3,23*,1,0,2
CCC(C)N(C(=O)COC(=O)c1ccccc1SCC(=O)N1CCCC1)C1CCS(=O)(=O)C1 (configuration not stated),-5,0,7,0,.,.
COc1ccccc1NS(=O)(=O)c1cc(NC(=O)c2ccc(Cl)nc2)ccc1Cl,23,6,4,0,.,.
OC(c1ccc(F)cc1)c1nc(-c2cccc(C(F)(F)F)c2)cs1 (configuration not stated),39,7,10,3,.,.
O=C(Nc1ccc([N+](=O)[O-])cc1)C1CC1(c1ccccc1)c1ccccc1 (configuration not stated),12,3,3,5,.,.
CSc1ccc(S(=O)(=O)NCc2ccc(Cl)cc2Cl)cc1,36,2,20*,2,2,0
CN1CCN(C(=O)c2ccc3c(Cl)c4c(nc3c2)CCCC4)CC1,1,-5,3,0,.,.
N#Cc1ccc(OC[C@@H](O)CN2CCC(C(O)(c3ccccc3)c3ccccc3)CC2)cc1F,.,-2,0,.,.,.
O=C(NCc1ccccc1)c1ccc(S(=O)(=O)N2CCCc3ccccc32)cc1,23,1,12,2,.,.
O=C(CN1CCCC1)NC1C2CC3CC(C2)CC1C3 (configuration not stated),-7,0,5,3,.,.
O=C(Nc1cccc(Cl)c1)Nc1cccc(Cl)c1,12,3,5,2,.,.
Cc1cccc(OCC(=O)NNC(=O)c2cc3ccccc3oc2=O)c1,-6,7,23*,3,23*,13*
Cc1noc(C)c1COc1cccc(C(=O)OCCOc2ccc(F)cc2)c1,21,5,26*,2,4,1
Nc1ccc(S(=O)(=O)N2CCCc3ccccc32)cc1,1,4,24*,-5,0,0
SMILES,FAS TE block,ADAM17 inh,ADAM10 inh,SENP1 FRET inh,ADAM10 confirm,ADAM17 ctr
O=C(C1CCN(S(=O)(=O)c2cnc[nH]2)CC1)N1CCN(c2ccc([N+](=O)[O-])cc2)CC1,-16,2,45*,1,-1,0
COC(=O)c1ccc(COc2ccc(C)cc2[N+](=O)[O-])o1,10,0,6,2,.,.
CCCSC1=C(C#N)C(c2cccs2)C(C(=O)Nc2ccccc2)=C(C)N1 (configuration not stated),25,6,28*,-6,22*,7
COc1ccccc1NC(=O)Cc1csc(NC(=S)Nc2ccccc2)n1,18,3,21*,2,6,2
COC(=O)[C@@]12CCCCC3=C1N(CCC3)C(=O)[C@H]2CC(=O)NCc1ccc(C)o1,.,3,3,.,.,.
COC(=O)C1=C(C)N(C)C(=NCc2ccc(OC)cc2)NC1c1cccc(C(F)(F)F)c1 (configuration not stated),.,3,-1,.,.,.
Cc1ccc(NC(=O)C2=CC(c3cccs3)=NS(=O)(=O)N2C)cc1,15,-4,-6,2,.,.
Cc1ccccc1Cn1ccc(NC(=O)c2cnn3c2NC(c2ccccc2)CC3C(F)(F)F)n1 (configuration not stated),31,5,21*,3,4,1
O=C(COC(=O)CCc1nc2ccccc2s1)Nc1ccc(Cl)cn1,-6,-2,24*,-9,1,0
Cc1ccc(C(c2cc(Br)ccc2O)N2CCSCC2)cc1 (configuration not stated),22,6,25*,4,1,0
COC(=O)c1cc2c(c3c4cc(C)ccc4n(S(=O)(=O)c4cccc(C)c4)c13)C(=O)N(Cc1ccc(N(C)C)cc1)C2,.,1,1,.,.,.
C/C(=N\N=C(/N)SC1CC(=O)N(c2cccc(Cl)c2)C1=O)c1cccs1 (configuration not stated),22,8,27*,2,5,2
O=C(NN1C(=O)C2C3c4ccccc4C(c4ccccc43)[C@@H]2C1=O)c1ccccc1 (some centres not stated),-12,-1,11,-2,.,.
COc1ccc(C(=O)COC(=O)/C=C/c2ccc(S(=O)(=O)Nc3cccc(S(N)(=O)=O)c3)cc2)cc1,5,6,21*,2,0,0
Cc1ccc(S(=O)(=O)c2ccc(NC(=O)c3c(F)cccc3F)cc2)cc1,16,7,24*,-1,0,1
O=C(c1cccc(Cl)c1)N1CCC(=O)N([C@H](COCc2cccc(Cl)c2)Cc2ccccc2)CC1,27,7,20*,0,4,1
C/C=C/COC(=O)c1[nH]c2c(c1C)C(=O)CC(c1ccc(N(C)C)cc1)C2 (configuration not stated),-3,5,65*,-19,6,1
Cc1cccc(-c2noc(CNC(=O)c3ccc4c(c3)OCO4)n2)c1,8,2,23*,3,0,1
Cc1ccc(Nc2nc(N)nc(CN3CCN(c4ccccc4)CC3)n2)cc1Cl,21,5,9,-3,.,.
Cc1cc(NC(=O)COc2cc(F)cc(F)c2)n(-c2ccccc2)n1,.,-5,-7,.,.,.
Cc1[nH]nc(-c2ccc(O)cc2O)c1-c1ccc(Cl)cc1,-48,7,20*,-1,2,0
O=S(=O)(Nc1cccc2cccnc12)c1ccc(S(=O)(=O)N2CCCC2)cc1,15,5,22*,2,3,2
